Source: ChEMBL document CHEMBL4266004, “Series of Alkynyl-Substituted Thienopyrimidines as Inhibitors of Protozoan Parasite Proliferation” (ACS Med Chem Lett, 2018)
pEC50: −log10 of the molar value. Activity calls are given as the source filed them. The calls are words filed in the database; no cut-off is given here.

Tests used:
Plasmodium falciparum = experiment: Antimalarial activity against Plasmodium falciparum D6 trophozoites after 72 hrs by SYBR Green I dye-based fluorescence assay; format: functional, organism-based; settings: D6, 72 h
Method in brief: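 P. falciparum D6 strain; compounds run in duplicate or quadruplicate; EC50 determined from dose-response.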

[1] = Selectivity index, ratio of TC50 for human HepG2 cells to EC50 for Trypanosoma brucei brucei 427; format: toxicity; settings: read-out: Selectivity Index
[2] = Selectivity index, ratio of TC50 for human HepG2 cells to EC50 for Plasmodium falciparum D6 trophozoites; format: toxicity; settings: read-out: Selectivity Index
Method in brief: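 P. falciparum D6 screened in duplicate or quadruplicate. Selectivity = HepG2 TC50 / P. falciparum EC50.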

[3] = Selectivity ratio of EC50 for antimalarial activity against Plasmodium falciparum C235 trophozoites to EC50 for atimalarial activity against Plasmodium falciparum D6 trophozoites; format: functional
Leishmania major = experiment: Antileishmanial activity against Leishmania major intracellular amastigotes harboring luciferase infected in mouse RAW264.7 cells after 96 hrs by luminescence assay; format: functional, organism-based; settings: RAW264.7, 96 h
Method in brief: (§1)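 L. major amastigotes screened in duplicate or quadruplicate. Selectivity derived as HepG2 TC50 / L. major EC50.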

[4] = Cytotoxicity against human HepG2 cells; format: cell-based; settings: read-out: TC50 (the source's name)
[5] = tested on: Trypanosoma brucei brucei; experiment: Antitrypanosomal activity against Trypanosoma brucei brucei 427 after 48 hrs by presto blue dye based fluorescence assay; format: functional, organism-based; settings: Trypanosoma brucei, 427, 48 h
[6] = Selectivity ratio of EC50 for antimalarial activity against Plasmodium falciparum W2 trophozoites to EC50 for atimalarial activity against Plasmodium falciparum D6 trophozoites; format: functional
[7] = Selectivity index, ratio of TC50 for mouse NIH/3T3 cells to EC50 for Trypanosoma cruzi Tulahuen intracellular amastigote harboring beta-galactosidase; format: toxicity, cell-based; settings: read-out: Selectivity Index
Method in brief: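 NIH 3T3 cells, the host line for intracellular T. cruzi amastigote culture, tested for toxicity. Selectivity = NIH3T3 TC50 / T. cruzi EC50.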

Trypanosoma cruzi = experiment: Antitrypanosomal activity against Trypanosoma cruzi Tulahuen intracellular amastigote harboring beta-galactosidase infected in mouse NIH/3T3 cells after 96 hrs by CPRG reagent based assay; format: functional, organism-based; settings: NIH3T3, 96 h
[8] = Cytotoxicity against mouse NIH/3T3 cells; format: cell-based, NIH3T3; settings: read-out: TC50 (the source's name)
[9] = tested on: Trypanosoma brucei brucei; experiment: Antitrypanosomal activity against Trypanosoma brucei brucei 427 at 5 uM after 48 hrs by presto blue dye based fluorescence assay relative to control; format: functional
Method in brief: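 Single-concentration screen of bloodstream T. brucei cultures at 5 μM, 5 × 10^4 cells/mL; percent proliferation inhibition recorded.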

[10] = Selectivity index, ratio of TC50 for human HepG2 cells to EC50 for Leishmania major intracellular amastigotes harboring luciferase infected in mouse RAW264.7 cells; format: toxicity, cell-based; settings: read-out: Selectivity Index; method in brief: as §1
Trypanosoma brucei [11] = experiment: Antitrypanosomal activity against Trypanosoma brucei Lister 427 assessed as increase in fraction of trypanosomes containing one 2K2N at 9.5 uM after 3 hrs by mCLING/DAPI staining based fluorescence microsocpic method; format: functional, organism-based
Method in brief: (§2)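 Mid-log bloodstream T. brucei (5 × 10^5 cells/mL) exposed to compound or DMSO for 3 h, fixed, stained with mCLING plus DAPI for kinetoplast and nuclear DNA; kinetoplasts and nuclei per cell counted by fluorescence microscopy (n >120 cells); mean percentages over three biological replicates; distribution compared by Pearson χ2.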

Trypanosoma brucei [12] = experiment: Antitrypanosomal activity against Trypanosoma brucei Lister 427 assessed as reduction in fraction of trypanosomes containing one kinetoplast at 9.5 uM after 3 hrs by mCLING/DAPI staining based fluorescence microsocpic method; format: functional, organism-based; method in brief: as §2
Trypanosoma brucei [13] = experiment: Antitrypanosomal activity against Trypanosoma brucei Lister 427 assessed as increase in fraction of trypanosomes containing one 2K1N at 9.5 uM after 3 hrs by mCLING/DAPI staining based fluorescence microsocpic method; format: functional, organism-based; method in brief: as §2
Mus musculus [14] = experiment: Toxicity in Swiss Webster mouse infected with Trypanosoma brucei Lister 427 at 130 mg/kg, po via gavage once daily for 10 days starting from 24 hrs post infection; format: organism-based; settings: in vivo
Method in brief: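 Infected mice (four per group; 10^5 T. brucei Lister427) dosed orally 130 mg/kg once daily for 10 days from 24 h post-infection, vehicle 10% NMP/90% PEG; observed for signs of toxicity.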

Trypanosoma brucei [15] = experiment: Antitrypanosomal activity against Trypanosoma brucei Lister 427 assessed as reduction in fraction of trypanosomes containing one nucleus at 9.5 uM after 3 hrs by mCLING/DAPI staining based fluorescence microsocpic method; format: functional, organism-based; method in brief: as §2
Trypanosoma brucei [16] = experiment: Antitrypanosomal activity against Trypanosoma brucei Lister 427 infected in Swiss Webster mouse assessed as mouse survival at 130 mg/kg, po via gavage once daily for 10 days starting from 24 hrs post infection (reference value: 5 day); format: functional
Method in brief: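 Mice, four per group, infected with 10^5 T. brucei Lister427 on day 0. From 24 h, oral gavage at 130 mg/kg once daily for 10 days in 10% NMP/90% PEG; controls received vehicle only. Parasitemia followed through and after dosing. Survival compared by chi-square analysis of Kaplan–Meier data.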

Trypanosoma brucei [17] = experiment: Inhibition of transferrin-647 uptake in Trypanosoma brucei Lister 427 at 9.5 uM after 3 hrs by propidium iodide staining based flow cytometry; format: functional, organism-based
Trypanosoma brucei [18] = experiment: Antitrypanosomal activity against Trypanosoma brucei Lister 427 infected in Swiss Webster mouse assessed as reduction in parasitemia at 130 mg/kg, po via gavage once daily for 10 days starting from 24 hrs post infection measured on day 13 by hemocytometric method; format: functional, organism-based
Method in brief: (§3)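 Mice, four per group, infected with 10^5 T. brucei Lister427 (day 0); from 24 h, 130 mg/kg by oral gavage once daily for 10 days in 10% NMP/90% PEG; controls received vehicle; parasitemia followed over time after infection; mean parasitemia compared by Student's t test.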

Trypanosoma brucei [19] = experiment: Antitrypanosomal activity against Trypanosoma brucei Lister 427 infected in Swiss Webster mouse assessed as reduction in parasitemia at 130 mg/kg, po via gavage once daily for 10 days starting from 24 hrs post infection by hemocytometric method; format: functional, organism-based; method in brief: as §3
Mus musculus [20] = experiment: Time at which plasma concentration stays above in vitro antitrypanosomal EC50 in Swiss Webster mouse at 130 mg/kg, po by LC-MS/MS analysis; format: ADME, organism-based; settings: in vivo

In the case of `CN1CCN(CC#Cc2cc3ncnc(Nc4ccc(OCc5cccc(F)c5)c(Cl)c4)c3s2)CC1`, the pEC50 (Plasmodium falciparum) was 6.19, the selectivity ratio [1] was 4.3 and the selectivity ratio [2] was 17. The Ratio EC50 [3] was < 3, the pEC50 (Leishmania major) was < 4.82 and the CC50 [4] was 11 µM. For the same compound, the pEC50 [5] was 5.60, the Ratio EC50 [6] was < 3 and the selectivity ratio [7] was 2.3. The pEC50 (Trypanosoma cruzi) was 5.68, the CC50 [8] was 4.8 µM and the Activity [9] was >75%.

In the case of `CCCN(CC#Cc1cc2c(Nc3ccc(OCc4cccc(F)c4)c(Cl)c3)ncnc2s1)CCC`, the pEC50 (Plasmodium falciparum) was 6.10, the selectivity ratio [2] was 21 and the Ratio EC50 [3] was < 3. The pEC50 (Leishmania major) was 5.85, the CC50 [4] was 17 µM and the selectivity ratio [10] was 12. The Ratio EC50 [6] was < 3, the selectivity ratio [7] was 1.3 and the pEC50 (Trypanosoma cruzi) was 5.77. It also gave a CC50 [8] of 2.2 µM and an Activity [9] of 0%.

With `Fc1cccc(COc2ccc(Nc3ncnc4cc(C#C[C@H]5CCCN5)sc34)cc2Cl)c1` the Activity (Trypanosoma brucei [11]) was “Active”, the Activity (Trypanosoma brucei [12]) was “Active” and the Activity (Trypanosoma brucei [13]) was “Active”. For the same compound, the Activity (Mus musculus [14]) was “Non-Toxic”, the Activity (Trypanosoma brucei [15]) was “Active” and the Survival (Trypanosoma brucei [16]) was 7.5 days. The pEC50 [5] was 6.59, the inhibition (Trypanosoma brucei [17]) was “inactive” and the Activity (Trypanosoma brucei [18]) was “inactive”. The Activity (Trypanosoma brucei [19]) was “Active” and the Time (Mus musculus [20]) was “<= 4 hr”.

In the case of `COCC#Cc1cc2ncnc(Nc3ccc(OCc4cccc(F)c4)c(Cl)c3)c2s1`, the pEC50 (Plasmodium falciparum) was 5.23, the selectivity ratio [1] was > 9.7 and the selectivity ratio [2] was > 5.6. The pEC50 (Leishmania major) was 5.03, the CC50 [4] was > 33 µM and the selectivity ratio [10] was > 3.5. The pEC50 [5] was 5.47, the selectivity ratio [7] was > 1.6 and the pEC50 (Trypanosoma cruzi) was 4.51. For the same compound, the CC50 [8] was > 50 µM and the Activity [9] was >75%.

Work on `Fc1cccc(COc2ccc(Nc3ncnc4cc(C#Cc5ccccn5)sc34)cc2Cl)c1` yielded a pEC50 (Plasmodium falciparum) of 5.70, a selectivity ratio [1] of 18 and a selectivity ratio [2] of 12. It also gave a pEC50 (Leishmania major) of 6.42, a CC50 [4] of 24 µM and a selectivity ratio [10] of 63. It also gave a pEC50 [5] of 5.89, a selectivity ratio [7] of 2.3 and a pEC50 (Trypanosoma cruzi) of 4.92. The CC50 [8] was 27 µM and the Activity [9] was >75%.

Work on `Fc1cccc(COc2ccc(Nc3ncnc4cc(C#C[C@@H]5CCCN5)sc34)cc2Cl)c1` yielded a pEC50 (Plasmodium falciparum) of 6.03, a selectivity ratio [1] of 44 and a selectivity ratio [2] of 10. For the same compound, the Ratio EC50 [3] was < 3, the pEC50 (Leishmania major) was 5.38 and the CC50 [4] was 9.6 µM. For the same compound, the selectivity ratio [10] was 2.3, the pEC50 [5] was 6.66 and the Ratio EC50 [6] was < 3. It also gave a selectivity ratio [7] of 2.7, a pEC50 (Trypanosoma cruzi) of 5.43 and a CC50 [8] of 10 µM. For the same compound, the Activity [9] was >75%.
